In PMC4465584 (Journal of medicinal chemistry, 2015):

How the values were obtained:
[1] = system: DENV replicon-containing cells; test: Cell viability assay; format: cell-based, baby hamster; conditions: single concentration 10 μM, 3 days, DENV replicon BHK cells
WNV = WNV subgenomic replicon assay; format: cell-based, West Nile virus; conditions: for inhibition against WNV relative to DENV: 10 μM, comparison of replicon assays
DENV = DENV subgenomic replicon assay; format: cell-based, Dengue virus; conditions: for DENV Inhibition %: single concentration 10 μM, 3 days, BHK replicon cells; for activity against DENV relative to WNV: 10 μM, comparison of replicon assays
[2] = system: WNV replicon-containing cells; test: Cell viability assay; format: cell-based, baby hamster; conditions: for cytotoxicity: 10 μM, replicon cells
HIV-1 [3] = conditions: read-out: EC50 against HIV-1; as reported previously ref 23; cited from earlier work
HIV-1 [4] = test: HIV-1 antiviral assay; format: cell-based; conditions: data not shown
DNV3MTase = DNV3MTase (Dengue virus type 3, UniProt P27915); test: SAM binding inhibition; design: species or system DENV3; conditions: 20 μM compound, 580 nM biotinylated DNV3MTase, 425 nM 3H-SAM
Chain of DNV3MTase (P27915 2492-2753): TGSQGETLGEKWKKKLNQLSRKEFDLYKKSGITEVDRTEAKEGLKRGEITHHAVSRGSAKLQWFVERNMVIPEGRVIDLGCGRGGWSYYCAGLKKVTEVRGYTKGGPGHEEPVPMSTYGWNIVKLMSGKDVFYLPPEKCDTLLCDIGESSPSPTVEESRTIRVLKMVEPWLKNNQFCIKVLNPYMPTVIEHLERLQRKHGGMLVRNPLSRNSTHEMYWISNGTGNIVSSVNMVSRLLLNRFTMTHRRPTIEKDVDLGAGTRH
How it was run: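 DENV3 MTase from E. coli, refolded from urea on Ni-NTA and cleaved with 3C protease, then NHS-biotinylated (13:1 biotin:protein). Test compound, SAM or sinefungin preincubated 20 min at 23°C. Then 1.65 μCi ³H-SAM, 15 min. Centrifuged; SPA counts read.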

Question: Which “DENV Viability %” value [1] does the source give for “3′-azidothymidine [4, AZT, reference compound]” here?
Answer: The value was 89%.

Question: And the “WNV Inhibition %” value (WNV; single concentration 10 μM, 3 days, BHK replicon cells)?
Answer: The value was 0%.

Question: And the “DENV Inhibition %” value (DENV)?
Answer: The value was 0%.

Question: What about the “WNV Viability %” value ([2]; single concentration 10 μM, 3 days, WNV replicon BHK cells) of the same compound?
Answer: The value was 83%.

Question: Which EC50 (HIV-1 [3]) does the source give for `COc1ccc2cc(-c3cnnn3[C@H]3C[C@H](n4cc(C)c(=O)[nH]c4=O)O[C@@H]3CO)ccc2c1` [10a, 1-((2R,4S,5S)-5-(Hydroxymethyl)-4-(5-(6-methoxynaphthalen-2-yl)-1H-1,2,3-triazol-1-yl)tetrahydrofuran-2-yl)-5-methylpyrimidine-2,4(1H,3H)-dione] here?
Answer: The EC50 was 67 nM.

Question: And the “DENV Inhibition %” value (DENV)?
Answer: The value was “did not show any inhibition”.

Question: Which anti-HIV-1 activity (HIV-1 [4]) does the source give for `COc1ccc2cc(-c3cnnn3[C@H]3C[C@H](n4cc(C)c(=O)[nH]c4=O)O[C@@H]3CO[Si](C)(C)C(C)(C)C)ccc2c1` [11a] here?
Answer: The anti-HIV-1 activity was “no appreciable anti-HIV-1 activity”.

Question: What about the “DENV Inhibition %” value (DENV) of the same compound?
Answer: The value was “inhibited both viruses almost completely”.

Question: Which “inhibition against WNV relative to DENV” value (WNV) does the source give for `Cc1cn([C@H]2C[C@H](N3C(=O)CSC3c3ccc4[nH]ccc4c3)[C@@H](CO[Si](C)(C)C(C)(C)C)O2)c(=O)[nH]c1=O` (stereo partly drawn) [13b] here?
Answer: Its value is “substantially higher inhibition against WNV than DENV”.

Question: For `Cc1cn([C@H]2C[C@H](N3C(=O)CSC3c3c4ccccc4cc4ccccc34)[C@@H](CO[Si](C)(C)C(C)(C)C)O2)c(=O)[nH]c1=O` (stereo partly drawn) [13c], which “inhibition against WNV relative to DENV” value (WNV) is on record?
Answer: The value was “substantially higher inhibition against WNV than DENV”.

Question: Which “activity against DENV relative to WNV” value (DENV) does the source give for `Cc1cn([C@H]2C[C@H](NC(=O)c3c[nH]c4ccccc34)[C@@H](CO[Si](C)(C)C(C)(C)C)O2)c(=O)[nH]c1=O` [15f] here?
Answer: Its value is “considerably more active against DENV than WNV”.

Question: With `Cc1cn([C@H]2C[C@H](NC(=O)c3ccc(N4CCOCC4)cc3)[C@@H](CO[Si](C)(C)C(C)(C)C)O2)c(=O)[nH]c1=O` [15h] as the compound, how does the “activity against DENV relative to WNV” value (DENV) read?
Answer: Its value is “considerably more active against DENV than WNV”.

Question: Which “activity against DENV relative to WNV” value (DENV) does the source give for `Cc1cn([C@H]2C[C@H](NC(=O)Nc3ccccc3)[C@@H](CO[Si](C)(C)C(C)(C)C)O2)c(=O)[nH]c1=O` [19a] here?
Answer: The value was “considerably more active against DENV than WNV”.

Question: With `Cc1cn([C@H]2C[C@H](NC(=O)Nc3cccc4ccccc34)[C@@H](CO[Si](C)(C)C(C)(C)C)O2)c(=O)[nH]c1=O` [19b] as the compound, how does the “activity against DENV relative to WNV” value (DENV) read?
Answer: The value was “considerably more active against DENV than WNV”.

Question: Which “inhibition against WNV relative to DENV” value (WNV) does the source give for `Cc1cn([C@H]2C[C@H](NC(=O)NC34CC5CC(CC(C5)C3)C4)[C@@H](CO[Si](C)(C)C(C)(C)C)O2)c(=O)[nH]c1=O` [19c] here?
Answer: The value was “substantially higher inhibition against WNV than DENV”.

Question: Which “activity against DENV relative to WNV” value (DENV) does the source give for `Cc1ccc(S(=O)(=O)NC(=O)N[C@H]2C[C@H](n3cc(C)c(=O)[nH]c3=O)O[C@@H]2CO[Si](C)(C)C(C)(C)C)cc1` [21a, N-(((2S,3S,5R)-2-(((tert-Butyldimethylsilyl)oxy)methyl)-5-(5-meth-yl-2,4-dioxo-3,4-dihydropyrimidin-1(2H)-yl)tetrahydrofuran-3-yl)-carbamoyl)-4-methylbenzenesulfonamide] here?
Answer: The value was “considerably more active against DENV than WNV”.

Question: For `C[S+](CC[C@H](N)C(=O)[O-])C[C@H]1O[C@@H](n2cnc3c(N)ncnc32)[C@H](O)[C@@H]1O` (stereo partly drawn) [SAM, S-adenosyl-L-methionine], which “Inhibition of the [3H]-SAM-MTase complex formation” value (DNV3MTase) is on record?
Answer: The value was “same level of reduction”.

Question: With `Nc1ncnc2c1ncn2[C@@H]1O[C@H](C[C@@H](N)CC[C@H](N)C(=O)O)[C@@H](O)[C@H]1O` [SIN, sinefungin] as the compound, how does the “Inhibition of the [3H]-SAM-MTase complex formation” value (DNV3MTase) read?
Answer: The value was “same level of reduction”.

Question: For `COc1ccc2cc(-c3cnnn3[C@H]3C[C@H](n4cc(C)c(=O)[nH]c4=O)O[C@@H]3CO[Si](C(C)C)(C(C)C)C(C)C)ccc2c1` [compound 22], which cytotoxicity [2] is on record?
Answer: The cytotoxicity was “significant cytotoxicity”.

Question: Which cytotoxicity [2] does the source give for `COc1ccc2cc(-c3cnnn3[C@H]3C[C@H](n4cc(C)c(=O)[nH]c4=O)O[C@@H]3CO[Si](c3ccccc3)(c3ccccc3)C(C)(C)C)ccc2c1` [compound 23] here?
Answer: Its cytotoxicity is “significant cytotoxicity”.

Question: For `COc1ccc2cc(-c3cnnn3[C@H]3C[C@H](n4cc(C)c(=O)[nH]c4=O)O[C@@H]3COC(C)=O)ccc2c1` [compound 24, ((2S,3S,5R)-3-(5-(6-Methoxynaphthalen-2-yl)-1H-1,2,3-triazol-1-yl)-5-(5-methyl-2,4-dioxo-3,4-dihydropyrimidin-1(2H)-yl)tetrahydrofuran-2-yl)methyl acetate], which “DENV Inhibition %” value (DENV) is on record?
Answer: Its value is “did not yield appreciable antiviral activity”.

Question: With `COC[C@H]1O[C@@H](n2cc(C)c(=O)n(C)c2=O)C[C@@H]1n1nncc1-c1ccc2cc(OC)ccc2c1` [compound 25, 1-((2R,4S,5S)-5-(Methoxymethyl)-4-(5-(6-methoxynaphthalen-2-yl)-1H-1,2,3-triazol-1-yl)tetrahydrofuran-2-yl)-3,5-dimethylpyrimidine-2,4(1H,3H)-dione] as the compound, how does the “DENV Inhibition %” value (DENV) read?
Answer: The value was “did not yield appreciable antiviral activity”.

Question: For `CCOCOC[C@H]1O[C@@H](n2cc(C)c(=O)[nH]c2=O)C[C@@H]1n1nncc1-c1ccc2cc(OC)ccc2c1` [compound 26, 1-((2R,4S,5S)-5-((Ethoxymethoxy)methyl)-4-(5-(6-methoxynaphthalen-2-yl)-1H-1,2,3-triazol-1-yl)tetrahydrofuran-2-yl)-5-methylpyrimidine-2,4(1H,3H)-dione], which “DENV Inhibition %” value (DENV) is on record?
Answer: Its value is “did not yield appreciable antiviral activity”.

Question: Which “DENV Inhibition %” value (DENV) does the source give for `COc1ccc2cc(-c3cnnn3[C@H]3C[C@H](n4cc(C)c(=O)[nH]c4=O)O[C@@H]3COC3CCCCO3)ccc2c1` (stereo partly drawn) [compound 27, 1-((2R,4S,5S)-4-(5-(6-Methoxynaphthalen-2-yl)-1H-1,2,3-triazol-1-yl)-5-(((tetrahydro-2H-pyran-2-yl)oxy)methyl)-tetrahydrofuran-2-yl)-5-methylpyrimidine-2,4(1H,3H)-dione] here?
Answer: The value was “did not yield appreciable antiviral activity”.
